In test [1] the test system is MT4. Description: In vitro inhibitory activity for cytopathicities induced by HIV-1III B against MT-4 cells. The class given is functional, cell-based. Conditions: Homo sapiens. In short, it runs like this: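 Exponentially growing MT-4 cells were pelleted (140g, 5 min), infected in a small volume of RPMI-1640 with 100 TCID50 HIV-1 IIIB for 1 h, washed, and plated at 2.5 × 10⁴ cells/well with serial oligonucleotide dilutions. Viability was read by MTT at day 6. IC50 was taken from dose-response curves, as the mean of duplicate or quadruplicate ± SD.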

Test [2] concerns MT4. Description: Cytotoxicity was measured against MT-4 cells using MTT assay. It is filed as functional. Conditions: Homo sapiens.

Where only a bound is given, the exact number is not on record here.

As for `Cc1cn([C@H]2C[C@H](OP(=O)(O)OC[C@H]3O[C@@H](n4cnc5c(=O)[nH]c(N)nc54)C[C@@H]3OP(=O)(O)OC[C@H]3O[C@@H](n4cnc5c(=O)[nH]c(N)nc54)C[C@@H]3OP(=O)(O)OC[C@H]3O[C@@H](n4cnc5c(=O)[nH]c(N)nc54)C[C@@H]3OP(=O)(O)OC[C@H]3O[C@@H](n4cnc5c(N)ncnc54)C[C@@H]3OP(=O)(O)OC[C@H]3O[C@@H](n4cnc5c(=O)[nH]c(N)nc54)C[C@@H]3O)[C@@H](COC(c3ccccc3)(c3ccccc3)c3ccccc3)O2)c(=O)[nH]c1=O`, in the test on MT4 [1], half-maximal inhibition (IC50) required 0.8 µM. Besides, in the test on MT4 [2], the CC50 is 23 µM.
The compound `Cc1cn([C@H]2C[C@H](OP(=O)(O)OC[C@H]3O[C@@H](n4cc(C)c(=O)[nH]c4=O)C[C@@H]3OP(=O)(O)OC[C@H]3O[C@@H](n4cc(C)c(=O)[nH]c4=O)C[C@@H]3OP(=O)(O)OC[C@H]3O[C@@H](n4cc(C)c(=O)[nH]c4=O)C[C@@H]3OP(=O)(O)OC[C@H]3O[C@@H](n4cc(C)c(=O)[nH]c4=O)C[C@@H]3OP(=O)(O)OC[C@H]3O[C@@H](n4cc(C)c(=O)[nH]c4=O)C[C@@H]3O)[C@@H](COCc3ccc(OCc4ccccc4)c(OCc4ccccc4)c3)O2)c(=O)[nH]c1=O` displayed an IC50 in the test on MT4 [1] of more than 24 µM. The compound further displayed a CC50 with MT4 [2] of more than 24 µM.
With `Cc1cn([C@H]2C[C@H](OP(=O)(O)OC[C@H]3O[C@@H](n4cnc5c(O)nc(N)nc54)C[C@@H]3O)[C@@H](COCc3ccc(OCc4ccccc4)c(OCc4ccccc4)c3)O2)c(=O)[nH]c1=O`, in the test on MT4 [1], the IC50 was more than 100 µM. In the test on MT4 [2], this compound showed a CC50 of more than 100 µM.
In the test with MT4 [1], `Cc1cn([C@H]2C[C@H](OP(=O)(O)OC[C@H]3O[C@@H](n4cnc5c(=O)[nH]c(N)nc54)C[C@@H]3OP(=O)(O)OC[C@H]3O[C@@H](n4cnc5c(=O)[nH]c(N)nc54)C[C@@H]3OP(=O)(O)OC[C@H]3O[C@@H](n4cnc5c(=O)[nH]c(N)nc54)C[C@@H]3OP(=O)(O)OC[C@H]3O[C@@H](n4cnc5c(N)ncnc54)C[C@@H]3OP(=O)(O)OC[C@H]3O[C@@H](n4cnc5c(=O)[nH]c(N)nc54)C[C@@H]3O)[C@@H](COCc3ccc4ccccc4c3)O2)c(=O)[nH]c1=O` gave an IC50 of 2 µM. In the test on MT4 [2], this compound showed a CC50 of more than 40 µM.
In turn, `Cc1cn([C@H]2C[C@H](OP(=O)(O)OC[C@H]3O[C@@H](n4cnc5c(=O)[nH]c(N)nc54)C[C@@H]3OP(=O)(O)OC[C@H]3O[C@@H](n4cnc5c(=O)[nH]c(N)nc54)C[C@@H]3OP(=O)(O)OC[C@H]3O[C@@H](n4cnc5c(=O)[nH]c(N)nc54)C[C@@H]3OP(=O)(O)OC[C@H]3O[C@@H](n4cnc5c(N)ncnc54)C[C@@H]3OP(=O)(O)OC[C@H]3O[C@@H](n4cnc5c(=O)[nH]c(N)nc54)C[C@@H]3O)[C@@H](COCc3ccc(OCc4ccccc4)c(OCc4ccccc4)c3)O2)c(=O)[nH]c1=O` displayed an IC50 in the test with MT4 [1] of 0.37 µM. Further, the CC50 in the test with MT4 [2] was more than 40 µM.
In the same order, the values of `Cc1cn([C@H]2C[C@H](OP(=O)(O)OC[C@H]3O[C@@H](n4cnc5c(=O)[nH]c(N)nc54)C[C@@H]3OP(=O)(O)OC[C@H]3O[C@@H](n4cnc5c(=O)[nH]c(N)nc54)C[C@@H]3OP(=O)(O)OC[C@H]3O[C@@H](n4cnc5c(=O)[nH]c(N)nc54)C[C@@H]3OP(=O)(O)OC[C@H]3O[C@@H](n4cnc5c(N)ncnc54)C[C@@H]3OP(=O)(O)OC[C@H]3O[C@@H](n4cnc5c(=O)[nH]c(N)nc54)C[C@@H]3O)[C@@H](COCc3ccc4ccc5cccc6ccc3c4c56)O2)c(=O)[nH]c1=O` are 1.8 µM and more than 40 µM.
In the same order, the values of `Cc1cn([C@H]2C[C@H](OP(=O)(O)OC[C@H]3O[C@@H](n4cnc5c(O)nc(N)nc54)C[C@@H]3OP(=O)(O)OC[C@H]3O[C@@H](n4cnc5c(O)nc(N)nc54)C[C@@H]3OP(=O)(O)OC[C@H]3O[C@@H](n4cnc5c(O)nc(N)nc54)C[C@@H]3OP(=O)(O)OC[C@H]3O[C@@H](n4cnc5c(N)ncnc54)C[C@@H]3O)[C@@H](COCc3ccc(OCc4ccccc4)c(OCc4ccccc4)c3)O2)c(=O)[nH]c1=O` are 1.9 µM and more than 40 µM.
Compound `Cc1cn([C@H]2C[C@H](OP(=O)(O)OC[C@H]3O[C@@H](n4cnc5c(=O)[nH]c(N)nc54)C[C@@H]3OP(=O)(O)OC[C@H]3O[C@@H](n4cnc5c(=O)[nH]c(N)nc54)C[C@@H]3OP(=O)(O)OC[C@H]3O[C@@H](n4cnc5c(=O)[nH]c(N)nc54)C[C@@H]3OP(=O)(O)OC[C@H]3O[C@@H](n4cnc5c(N)ncnc54)C[C@@H]3OP(=O)(O)OC[C@H]3O[C@@H](n4cnc5c(=O)[nH]c(N)nc54)C[C@@H]3O)[C@@H](COCc3ccccc3)O2)c(=O)[nH]c1=O` showed an IC50 in the test with MT4 [1] of more than 40 µM. In addition, the CC50 in the test with MT4 [2] is more than 40 µM.
In the test on MT4 [1], `Cc1cn([C@H]2C[C@H](OP(=O)(O)OC[C@H]3O[C@@H](n4cc(C)c(=O)[nH]c4=O)C[C@@H]3OP(=O)(O)OC[C@H]3O[C@@H](n4cnc5c(O)nc(N)nc54)C[C@@H]3OP(=O)(O)OC[C@H]3O[C@@H](n4cnc5c(O)nc(N)nc54)C[C@@H]3O)[C@@H](COCc3ccc(OCc4ccccc4)c(OCc4ccccc4)c3)O2)c(=O)[nH]c1=O` showed an IC50 of more than 50 µM. Moreover, the CC50 in the test on MT4 [2] was 33 µM.
In the same order, the values of `Cc1cn([C@H]2C[C@H](OP(=O)(O)OC[C@H]3O[C@@H](n4cnc5c(=O)[nH]c(N)nc54)C[C@@H]3OP(=O)(O)OC[C@H]3O[C@@H](n4cnc5c(=O)[nH]c(N)nc54)C[C@@H]3OP(=O)(O)OC[C@H]3O[C@@H](n4cnc5c(=O)[nH]c(N)nc54)C[C@@H]3OP(=O)(O)OC[C@H]3O[C@@H](n4cnc5c(N)ncnc54)C[C@@H]3OP(=O)(O)OC[C@H]3O[C@@H](n4cnc5c(=O)[nH]c(N)nc54)C[C@@H]3O)[C@@H](COCc3cc(OCc4ccccc4)cc(OCc4ccccc4)c3)O2)c(=O)[nH]c1=O` are 0.49 µM and more than 40 µM.
In the same order, the values of `Cc1cn([C@H]2C[C@H](OP(=O)(O)OC[C@H]3O[C@@H](n4cnc5c(O)nc(N)nc54)C[C@@H]3OP(=O)(O)OC[C@H]3O[C@@H](n4cnc5c(O)nc(N)nc54)C[C@@H]3OP(=O)(O)OC[C@H]3O[C@@H](n4cnc5c(O)nc(N)nc54)C[C@@H]3O)[C@@H](COCc3ccc(OCc4ccccc4)c(OCc4ccccc4)c3)O2)c(=O)[nH]c1=O` are 4.6 µM and more than 40 µM.
In the test on MT4 [1], `Cc1cn([C@H]2C[C@H](OP(=O)(O)OC[C@H]3O[C@@H](n4cnc5c(=O)[nH]c(N)nc54)C[C@@H]3OP(=O)(O)OC[C@H]3O[C@@H](n4cnc5c(=O)[nH]c(N)nc54)C[C@@H]3OP(=O)(O)OC[C@H]3O[C@@H](n4cnc5c(=O)[nH]c(N)nc54)C[C@@H]3OP(=O)(O)OC[C@H]3O[C@@H](n4cnc5c(=O)[nH]c(N)nc54)C[C@@H]3OP(=O)(O)OC[C@H]3O[C@@H](n4cnc5c(=O)[nH]c(N)nc54)C[C@@H]3O)[C@@H](COCc3ccc(OCc4ccccc4)c(OCc4ccccc4)c3)O2)c(=O)[nH]c1=O` yielded an IC50 of 0.26 µM. The compound also registered a CC50 in the test with MT4 [2] of more than 40 µM.

The values are drawn from ChEMBL document CHEMBL1131099, “Biologically active oligodeoxyribonucleotides. 5. 5'-End-substituted d(TGGGAG) possesses anti-human immunodeficiency virus type 1 activity by forming a G-quadruplex structure” (J Med Chem, 1998).
